Measurements gathered from unrelated publications.
Compare with care: the assays were run in different laboratories.
Cell line: MCF7
Observed: cell growth or viability

| Structure (SMILES) | method | time | IC50 |
| --- | --- | --- | --- |
| N.N.[Cl][Pt][Cl] | SRB | 48 h | 9.6 µM |
| O=C(Oc1ccc(Br)cc1)[c-]1cccc1.[Fe+2].c1cc[cH-]c1 | MTT | 72 h | 9.2 µM |
| N.N.[Cl][Pt][Cl] | MTT | – | 10 µM |
| CO[C@]1([C@@H]2CSC(=O)N2C2CCCC2)C[C@H]2C[C@@H](CC[C@H](C)/C=C\C=C\CC/C(C)=C\C(=O)O2)O1 | MTT | 72 h | 5.3 µM |
| N.N.[Cl][Pt][Cl] | MTT | 48 h | 14.2 µM |
| CCN1C(=O)SC[C@H]1[C@@]1(O)C[C@H]2C[C@@H](CC[C@H](C)/C=C\C=C\CC/C(C)=C\C(=O)O2)O1 | MTT | 72 h | 0.95 µM |
| C=C(C)C(=O)O[C@H]1CC2=C[C@@H](C/C(C)=C/[C@H]3OC(=O)C(=C)[C@H]13)OC2=O | MTT | 24 h | 2.3 µM |
| C/C1=C/C(=O)O[C@@H]2C[C@@H](CC[C@H](C)/C=C\C=C\CC1)O[C@@](OCCc1ccccc1)([C@@H]1CSC(=O)N1)C2 | MTT | 72 h | 0.1 µM |
| COCO[C@@H]1[C@H]2OC(C)(C)O[C@H]2[C@H](O[C@H]2C[C@H]3OC(C)(C)OC[C@]34[C@@H]3[C@@H](CC[C@]4(O)C2)[C@@]2(O)CC[C@H](CO)[C@@]2(C)C[C@H]3OCOC)O[C@H]1C | resazurin | 72 h | > 100 µM |
| CCC1(c2ccc(N)cc2)CCC(=O)NC1=O (centres unmarked) | CCK-8 | 48 h | > 50 µM |
| O=C(Oc1ccc(I)cc1)[c-]1cccc1.[Fe+2].c1cc[cH-]c1 | MTT | 72 h | 256 µM |
| COc1c2ccoc2cc2oc(=O)ccc12 | WST-1 | 48 h | 34.5 µM |
| CO[C@]1([C@@H]2CSC(=O)N2Cc2ccccc2)C[C@H]2C[C@@H](CC[C@H](C)/C=C\C=C\CC/C(C)=C\C(=O)O2)O1 | MTT | 72 h | 0.78 µM |
| O=C(O)CCCc1ccc(N(CCCl)CCCl)cc1 | CCK-8 | 48 h | 38.5 µM |
| COc1c2c(cc3c1OCO3)[C@]13C=C[C@H](OC)C[C@@H]1[N@](C2)C[C@H]3OC(=O)c1ccoc1 | WST-1 | – | > 10 µM |
| C[C@@H]1O[C@@H](O[C@H]2C[C@@H](O)[C@]3(CO)[C@H]4[C@H](O)C[C@]5(C)[C@@H](C6=CC(=O)OC6)CC[C@]5(O)[C@@H]4CC[C@]3(O)C2)[C@H](O)[C@H](O)[C@H]1O | resazurin | 72 h | 0.053 µM |
| C/C1=C/C(=O)O[C@@H]2C[C@@H](CC[C@H](C)/C=C\C=C\CC1)O[C@@](OC(=O)c1ccccc1)([C@@H]1CSC(=O)N1)C2 | MTT | 72 h | 0.52 µM |
| N.N.O=C([O-])C1(C(=O)[O-])CCC1.[Pt+2] | MTT | 96 h | > 100 µM |
| COC1(C2CSC(=O)N2)CC2CC(CCC(C)C=CC=CCCC(C)=CC(=O)O2)O1 (centres unmarked) | MTT | 72 h | 10.2 µM |
| CC1c2c(c3ccccc3oc2=O)Oc2ncn(N)c(=N)c21 (centres unmarked) | MTT | 72 h | > 75 µM |
